Screening data as filed in PubChem BioAssay.
APJ ag: agonists of human apelin receptor APJ, primary screen, CHO-K1 cells, PathHunter beta-arrestin, luminescence. hit rate 0.11% among 330,000. 0% DMSO wells, 100% apelin. AID 2520, 2010. activation, % at 20 µM. P35414;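 active = activation more than six SD over the plate average, tested at 20 µM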;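 note: 0% = DMSO alone and 100% = apelin-13 at 10 nM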
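Test system – PathHunter CHO-K1 APJ (AGTRL-1) beta-arrestin reporter cells · Input – 1000 cells/well · Compound – single test compound dose, 20 µM final, 1% DMSO · Times – compound stimulation 90 min at 25 °C, detection 60 min · Technique – beta-gal luminescence · Read-out basis – APJ–arrestin association signal · Control set – negative DMSO alone, positive Apelin-13 at 10 nM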
EBI2 block: EBI2 receptor antagonists, beta-arrestin recruitment, primary screen, cell-based, luminescence, 7a,25-OHC stimulation, uHTS; G-protein coupled receptor 183 (Homo sapiens), P32249; 7a,25-OHC stimulated; inhibition, % at 5 µM; hit rate 0.81% among 360,000; in the data active = inhibition above about 38%;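 note: enzyme fragment complementation signal reports receptor beta-arrestin coupling in cells; 0% = agonist plus DMSO wells and 100% = wells without agonist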
CCR6 antagonist: CCR6 receptor antagonists, primary screen, cell-based, CHO-K1, luminescence, beta-arrestin, uHTS | CHO-K1 CCR6 PathHunter beta-arrestin, CCL20-stimulated | inhibition, % at 20 µM | hit rate 0.49% among 340,000 | AID 493098, 2011;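 active = compounds whose inhibition of the agonist-driven luminescence signal at 20 µM reaches about 50%, limit read from the data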;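 note: cells stimulated with CCL20 at 14 nM final; plate controls were DMSO with CCL20 for no effect and DMSO without agonist for full effect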
Target sequence (P51684 whole entry, looked up): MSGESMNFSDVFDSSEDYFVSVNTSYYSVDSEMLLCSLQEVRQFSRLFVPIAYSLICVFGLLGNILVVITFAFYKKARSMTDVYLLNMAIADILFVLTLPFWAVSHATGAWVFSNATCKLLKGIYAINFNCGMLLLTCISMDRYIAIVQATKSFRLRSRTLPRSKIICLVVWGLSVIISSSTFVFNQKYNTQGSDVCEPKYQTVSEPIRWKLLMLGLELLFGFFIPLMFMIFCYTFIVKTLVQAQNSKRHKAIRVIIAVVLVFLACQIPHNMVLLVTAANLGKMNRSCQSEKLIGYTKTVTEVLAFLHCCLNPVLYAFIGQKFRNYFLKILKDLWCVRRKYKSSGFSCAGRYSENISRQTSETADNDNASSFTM
m5-HT2A agonist: mouse Htr2a agonists via beta-arrestin recruitment, primary screen, cell-based, luminescence; AID 624169, 2012; hit rate 0.66% among 360,000; CHO-K1 mHTR2A beta-arrestin complementation; percent of 30 µM serotonin response; activation, % at 7.6 µM; 5-hydroxytryptamine receptor 2A (Mus musculus), P35363;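 active = activation above a run cutoff, the mean activation of all tested compounds plus 3 SD, cut at about 14% in these data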;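 note: 0% = plate median of compound wells and 100% = 30 µM serotonin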
APJ antagonist: antagonists of human apelin receptor APJ, primary screen, CHO-K1 cells, beta-arrestin complementation, luminescence; hit rate 0.32% among 330,000; inhibition, % at 20 µM; P35414;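 active = inhibition above about 40% at 20 µM, limit read from the data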;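 note: cells challenged with 10 nM apelin-13 agonist together with compound; plate controls were apelin-13 plus DMSO wells for no effect and DMSO wells lacking apelin-13 for full effect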
CXCR6 inh: CXCR6 receptor inhibitors, primary screen, cell-based, beta-arrestin, luminescence, CHO-K1 PathHunter, 1536-well. inhibition, % at 20 µM. AID 602244, 2012. C-X-C chemokine receptor type 6 (Homo sapiens), O00574. hit rate 0.36% among 360,000; in the data active = inhibition above about 34%, passing the limit was not always enough;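 note: antagonist mode with CXCL16 agonist at 10 nM final; 0% = 10 nM CXCL16 with DMSO and 100% = unstimulated wells without agonist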
Target sequence (O00574 whole entry, looked up): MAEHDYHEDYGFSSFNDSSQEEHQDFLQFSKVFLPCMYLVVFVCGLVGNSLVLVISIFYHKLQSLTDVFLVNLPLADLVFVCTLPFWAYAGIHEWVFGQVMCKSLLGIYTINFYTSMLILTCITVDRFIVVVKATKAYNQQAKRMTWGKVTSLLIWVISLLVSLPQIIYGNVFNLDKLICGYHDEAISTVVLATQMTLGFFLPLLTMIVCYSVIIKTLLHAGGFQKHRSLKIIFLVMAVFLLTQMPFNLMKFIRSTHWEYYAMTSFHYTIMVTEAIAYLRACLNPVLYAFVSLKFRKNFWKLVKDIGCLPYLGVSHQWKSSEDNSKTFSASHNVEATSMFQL
EBI2 antag conf: EBI2 antagonist hit retest, beta-arrestin, confirmation, cell-based, single concentration, luminescence, 7a,25-OHC stimulation | inhibition, % at 5 µM | shares compounds with EBI2 block | hit rate 29% among 2,400 | 7a,25-OHC antagonism;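 active = inhibition of at least 50%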
EBI2 ag: EBI2 agonist activity of antagonist hits, confirmation, counter-screen for EBI2 antagonist project, cell-based, single concentration, agonist mode, luminescence; shares compounds with EBI2 block; EBI2-expressing cells, 60 min; 0% vehicle, 100% 7α,25-dihydroxycholesterol control; activation, % at 5 µM; 2,400 tested, under 10 active; AID 652000, 2013;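 active = activation of at least 50%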
bGal counter: E. coli beta-galactosidase enzyme inhibition, confirmation, counter-screen for EBI2 antagonist project, biochemical, luminescence, single concentration. shares compounds with EBI2 block. purified beta-galactosidase, luminescent Galacton Star, 15 min. inhibition, % at 5 µM. hit rate 1% among 2,400;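 active = replicate-average signal at least 3 plate SD below neutral wells, shown as high inhibition, flagging enzyme-inhibiting false positives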;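 note: 0% = DMSO wells with enzyme and 100% = wells lacking enzyme; higher means stronger loss of beta-gal luminescence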
Starred values were filed as active, the others as inactive; nt = not tested or not shown. In the library only some 2.2% were active in any assay of this set; here they are far more common.

SMILES	APJ ag	EBI2 block	CCR6 antagonist	m5-HT2A agonist	APJ antagonist	CXCR6 inh	EBI2 antag conf	EBI2 ag	bGal counter
O=C(CSc1nnc(-c2ccc(O)cc2)n1Cc1ccccc1)NNC(=O)c1ccc(Br)cc1	-3.1	88.8*	1.9	0.6	-5.8	1.8	86.7*	-0.7	-7.4
COc1ccc2oc(C(=O)N3CCN(C(c4ccccc4)c4ccccc4)CC3)c(C)c2c1	-0.6	91.5*	19.8	-0.6	10.1	5.3	68.5*	2.8	8.3
CC(C)(C)C(=O)c1c(N)[nH]c(C(=O)c2ccccc2)c1-c1cc2ccccc2nc1Cl	nt	-1.7	nt	-1.2	nt	-2.4	nt	nt	nt
CC1CCN(Cc2c(C(=O)N/N=C/c3cc(Br)ccc3O)nnn2-c2nonc2N)CC1	-1.4	-3.1	41.4	-0.9	3.6	4.8	nt	nt	nt
COc1ccccc1N1CCN(S(=O)(=O)CCNC(=O)CCc2ccccc2)CC1	nt	20.6	nt	-0.2	nt	-4.1	nt	nt	nt
O=C(Nc1cccc(-c2csc(Nc3cccc(C(F)(F)F)c3)n2)c1)c1cc([N+](=O)[O-])cc(C(F)(F)F)c1	9.2	47.0*	-0.3	-2.7	-134.5	-12.5	22.0	-1.5	-14.4
CCNc1c(C(=O)O)ccc2c1C(=O)c1ccccc1C2=O	-2.9	-7.0	11.0	-3.1	19.2	6.9	nt	nt	nt
O=S(=O)(c1ccccc1)N1CCN(CC(O)COc2ccc3c(c2)CCC3)CC1 (stereo not given)	0.6	83.0*	-2.4	-0.4	10.3	-0.9	69.2*	1.9	-4.3
Cc1cccc(C)c1NC(=S)N(CCc1ccncc1)C(C)C	-1.4	9.8	7.8	2.1	-18.2	-7.0	nt	nt	nt
Cc1ccc(OCC(=O)NC(=S)Nc2ccccn2)c(Br)c1	-5.1	-8.4	-2.9	1.2	-5.7	1.2	nt	nt	nt
CCC(=O)Nc1ccc2ccccc2c1	0.4	-3.2	4.9	2.1	-19.0	-5.6	nt	nt	nt
CC1(C(=O)NS(=O)(=O)C2CC2)CCN(C(=O)C2(c3ccc(Cl)cc3)CCCC2)C1 (stereo not given)	nt	-8.3	nt	0.6	nt	-1.4	nt	nt	nt
O=Cc1cc2c(cc1[B-](F)(F)F)OCO2	nt	-6.5	4.6	-0.1	nt	-7.0	nt	nt	nt
CCOc1ccc(-n2c(-c3ccco3)nc3c(cnn3-c3ccc(C)cc3)c2=O)cc1	-0.8	46.8*	6.4	4.3	-8.4	9.5	18.9	0.5	5.8
O=C(Cn1ncc2c(=O)oc3ccccc3c21)N(Cc1ccco1)C1CCCCC1	-0.6	55.6*	3.2	-3.0	7.6	0.0	29.4	0.5	8.9
COc1cccc(Oc2cnc(N)nc2-c2ccc(OC)cc2O)c1	-9.6	52.5*	-14.2	-4.4	-7.0	-0.5	48.0	2.6	5.6
CN(C(=O)c1cccc(NC(=O)Cc2ccc(NC(=O)C3CCN(S(=O)(=O)c4cccc([N+](=O)[O-])c4)CC3)cc2)c1)C1CCCC1	nt	36.3	2.3	-0.7	nt	-4.4	nt	nt	nt
COc1ccc(-c2nc(N)ncc2Oc2ccccc2Br)c(O)c1	-0.4	61.8*	9.7	-4.2	-3.4	-1.1	23.4	0.4	4.1
CCOC(=O)C1(C)CCN1C(=O)c1cncc(Br)c1 (stereo not given)	nt	-2.6	nt	4.7	nt	-11.8	nt	nt	nt
S=c1[nH]nc(-c2cc(-c3ccccc3)n[nH]2)n1/N=C/c1ccccc1	1.9	51.1*	15.6	0.1	20.3	0.5	49.8	1.2	9.0
Cc1ccc(S(=O)(=O)N2CCN(C(=O)CCCOc3ccc(Cl)cc3C)CC2)cc1	7.1	78.8*	14.0	-4.8	7.2	5.2	44.5	0.6	2.2
CC(c1ccccc1)N(CCC(c1ccccc1)C1CCOC(C)(C)C1)C(=O)c1ccco1 (stereo not given)	2.4	44.3*	30.3	-4.3	-14.5	4.1	9.8	1.8	8.5
CC(C)(C)CC(C)(C)NC(=O)CSCC(=O)Nc1ccc2ccccc2c1	3.3	70.8*	14.2	-3.7	-12.0	-2.3	46.7	-1.4	-5.9
O=C(NCCc1c[nH]c2ccccc12)C1CCCN(S(=O)(=O)c2ccccc2)C1 (stereo not given)	-2.1	45.5*	7.4	-3.9	14.9	-8.2	40.2	-0.2	-15.5
Cc1ccc(C(C)C)c(OCCNC(=O)c2cncc(Br)c2)c1	-2.8	49.6*	15.5	5.6	-28.6	-7.9	27.2	-2.0	-4.0
SMILES	APJ ag	EBI2 block	CCR6 antagonist	m5-HT2A agonist	APJ antagonist	CXCR6 inh	EBI2 antag conf	EBI2 ag	bGal counter
COC1=CC(=O)OC(c2ccc(C(F)(F)F)cc2)C1 (stereo not given)	nt	4.0	nt	-2.5	nt	nt	nt	nt	nt
O=C(Nc1ccc2c(c1)OCCO2)c1[nH]c(C(F)(F)F)nc1-c1ccccc1	nt	-3.2	nt	1.0	nt	0.9	nt	nt	nt
COc1cccc(N2CCN(C(=O)c3cc(-c4ccc(F)cc4)[nH]c3C)CC2)c1	-1.2	88.6*	-6.2	-10.4	-2.0	-4.3	69.0*	-1.1	-13.6
Cc1cccc(OCCOC(=O)C2CCN(S(=O)(=O)c3ccc(C)c(C)c3)CC2)c1	-0.6	22.4	26.4	1.4	-12.6	12.9	nt	nt	nt
O=C(Cc1ccccc1)Nc1ccccc1N1CCN(c2ccccc2)CC1	1.6	40.6*	30.3	-5.9	19.5	23.7	9.6	-0.1	7.5
Cn1cnc([N+](=O)[O-])c1S(=O)(=O)Nc1ccccc1	nt	2.0	4.5	4.3	nt	11.3	nt	nt	nt
CN(C)CCN(Cc1ccccc1)C(c1cc2ccccc2o1)c1nnnn1C(C)(C)C (stereo not given)	nt	2.4	nt	-9.3	nt	10.0	nt	nt	nt
Cc1ccc(-c2nnc3n2CCCCC3)cc1	-1.7	-2.9	-12.0	4.4	2.4	-1.8	nt	nt	nt
CC(C)Nc1nc(Cl)nc(N(C#N)CN2C(=O)c3ccccc3C2=O)n1	-1.6	56.5*	17.1	-0.7	0.3	20.1	52.8*	0.3	6.0
CCOC(=O)C1CCN(C(=O)c2cc3c(C)cc(C)cc3[nH]2)CC1	-2.8	45.9*	7.7	-9.7	-0.2	-3.9	30.7	1.4	5.0
COc1ccccc1N1CCN(C(=O)c2cc(-c3ccc4c(c3)OCO4)on2)CC1	-3.6	67.1*	-4.8	2.4	-28.8	-1.5	46.3	0.9	3.1
CCNC(=O)C1(C)CCCN(Cc2cccc(Oc3ccccc3)c2)C1 (stereo not given)	nt	0.8	nt	-4.6	nt	4.0	nt	nt	nt
